Experiments:
[1] = Antioxidant activity in Sprague-Dawley rat Cerebral cortex neuron assessed as total oxidative stress level by measuring H2O2 equivalents at 50 uM after 24 hrs (reference value: 2.3 +/- 0.3 umol/L); assay type: functional
Summary of the method: (§1)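 Primary cerebral cortex neurons from rat fetuses, grown on poly-D-lysine in neurobasal medium with fetal calf serum (5% CO2, 37 °C), tested after 8 days in culture. Compounds in DMSO (0.5%) or sterile water were added and incubated 24 h at 37 °C. Cells were washed in ice-cold PBS and homogenized in 0.9% saline. Intracellular TAC (Trolox equiv.) and TOS (H2O2 equiv.) were read by kit. Ascorbic acid 10 µM (TAC) and H2O2 25 µM (TOS) served as positive controls. Four independent experiments.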

[2] = Antioxidant activity in Sprague-Dawley rat Cerebral cortex neuron assessed as total antioxidant capacity by measuring trolox equivalents at 0.1 uM after 24 hrs; assay type: functional; summary of the method: as §1
[3] = Antioxidant activity in Sprague-Dawley rat Cerebral cortex neuron assessed as total oxidative stress level by measuring H2O2 equivalents at 1 uM after 24 hrs (reference value: 2.3 +/- 0.3 umol/L); assay type: functional; summary of the method: as §1
[4] = Stability of compound in phosphate buffer at pH 7.4 assessed as rate of compound hydrolysis by HPLC-UV assay; assay type: physicochemical
Summary of the method: (§2)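 Chemical hydrolysis in 0.02 M HCl buffer pH 1.3 (non-enzymatic simulated gastric fluid) or 0.02 M phosphate buffer pH 7.4, each containing 20% acetonitrile, at 37 °C. Started by adding the 10^-4 M acetonitrile stock. Samples taken over time and analyzed by HPLC-UV at 220 nm. Rate constants are means of triplicates.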

[5] = Cytotoxicity against Sprague-Dawley rat Cerebral cortex neuron assessed as LDH activity at 100 uM incubated for 24 hrs by LDH assay (reference value: […]); assay type: tissue-based
Summary of the method: (§3)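 Primary fetal rat cortical neurons, matured 8 days on poly-D-lysine, exposed 24 h at 37 °C to compound (0.1–100 µM; DMSO 0.5% or water vehicle). LDH released into 100 µl culture medium was measured by kit as the rate of NAD+ reduction (absorbance increase at 490 nm). Positive control was mitomycin C. Four independent experiments.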

[6] = Cytotoxicity against Sprague-Dawley rat Cerebral cortex neuron assessed as LDH activity at 50 uM incubated for 24 hrs by LDH assay (reference value: […]); assay type: tissue-based; summary of the method: as §3
[7] = Stability of compound in rat plasma assessed as half life by HPLC-UV assay; assay type: ADME, cell-free
Summary of the method: (§4)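 Citrated human or rat plasma diluted to 80% with 0.02 M phosphate buffer pH 7.4, 37 °C with shaking. Compound added from a 1 mg/ml acetonitrile stock. Aliquots deproteinized with 0.01 M HCl in methanol, centrifuged, and analyzed by HPLC-UV (C8 column, KH2PO4/methanol pH 2.5, 220 nm). Remaining intact compound plotted against time. Three experiments.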

[8] = Stability of compound in human plasma assessed as half life by HPLC-UV assay; assay type: ADME, cell-free; summary of the method: as §4
[9] = Stability of compound in fasted state stimulated intestinal fluid at pH 1.3 assessed as rate of compound hydrolysis in presence of 40 mg/ml pepsin by HPLC-UV assay; assay type: ADME; details: isolated protein
Summary of the method: (§5)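 HCl buffer with pepsin or phosphate buffer with pancreatin (10 or 40 mg/ml), preincubated at 37 °C. Drug stock (50 µM in ethanol/fasted state intestinal fluid 1:9) added and shaken at 37 °C, 650 rpm. Samples quenched with ice-cold acetonitrile containing 0.5% formic acid, centrifuged at 2 °C, and the supernatant assayed by HPLC-UV. Three experiments.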

[10] = Stability of compound in fasted state stimulated intestinal fluid at pH 7.4 assessed as half life in presence of 40 mg/ml pancreatin by HPLC-UV assay; assay type: ADME; details: fasted state simulated intestinal fluid with pancreatin; summary of the method: as §5
[11] = Antioxidant activity in Sprague-Dawley rat Cerebral cortex neuron assessed as total antioxidant capacity by measuring trolox equivalents at 10 uM after 24 hrs; assay type: functional; summary of the method: as §1
[12] = Stability of compound in non-enzymatic stimulated-gastric fluid at pH 1.3 assessed as half life by HPLC-UV assay; assay type: physicochemical; details: non-enzymatic simulated gastric fluid; summary of the method: as §2
[13] = Cytotoxicity against Sprague-Dawley rat Cerebral cortex neuron assessed as LDH activity at 10 uM incubated for 24 hrs by LDH assay; assay type: tissue-based; summary of the method: as §3
[14] = Antioxidant activity in Sprague-Dawley rat Cerebral cortex neuron assessed as total oxidative stress level by measuring H2O2 equivalents at 100 uM after 24 hrs (reference value: 2.3 +/- 0.3 umol/L); assay type: functional; summary of the method: as §1
[15] = Cytotoxicity against Sprague-Dawley rat Cerebral cortex neuron assessed as cell viability at 1 uM incubated for 24 hrs by MTT assay relative to control; assay type: tissue-based; details: cerebral cortex neurons, read-out: Activity
Summary of the method: (§6)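 Primary fetal rat cortical neurons, matured 8 days, treated 24 h at 37 °C with compound (0.1–100 µM; 0.5% DMSO or water vehicle). MTT 0.7 mg/ml was then added for 30 min at 37 °C, and formazan was extracted with isopropanol/formic acid (95:5) and read at 560 nm. Untreated control was set as 100% viability. Four independent experiments.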

[16] = Stability of compound in fasted state stimulated intestinal fluid at pH 7.4 assessed as half life in presence of 10 mg/ml pancreatin by HPLC-UV assay; assay type: ADME; details: fasted state simulated intestinal fluid with pancreatin; summary of the method: as §5
[17] = Stability of compound in fasted state stimulated intestinal fluid at pH 1.3 assessed as half life in presence of 10 mg/ml pepsin by HPLC-UV assay; assay type: ADME; details: fasted state simulated intestinal fluid with pepsin; summary of the method: as §5
[18] = Stability of compound in phosphate buffer at pH 7.4 assessed as compound half life by HPLC-UV assay; assay type: physicochemical; summary of the method: as §2
[19] = Cytotoxicity against Sprague-Dawley rat Cerebral cortex neuron assessed as cell viability at 100 uM incubated for 24 hrs by MTT assay relative to control; assay type: tissue-based; details: cerebral cortex neurons, read-out: Activity; summary of the method: as §6
[20] = Stability of compound in fasted state stimulated intestinal fluid at pH 1.3 assessed as half life in presence of 40 mg/ml pepsin by HPLC-UV assay; assay type: ADME; details: fasted state simulated intestinal fluid with pepsin; summary of the method: as §5
[21] = Cytotoxicity against Sprague-Dawley rat Cerebral cortex neuron assessed as cell viability at 0.1 uM incubated for 24 hrs by MTT assay relative to control; assay type: tissue-based; details: cerebral cortex neurons, read-out: Activity; summary of the method: as §6
[22] = Antioxidant activity in Sprague-Dawley rat Cerebral cortex neuron assessed as total oxidative stress level by measuring H2O2 equivalents at 25 uM after 24 hrs (reference value: 2.3 +/- 0.3 umol/L); assay type: functional; summary of the method: as §1
[23] = Antioxidant activity in Sprague-Dawley rat Cerebral cortex neuron assessed as total antioxidant capacity by measuring trolox equivalents at 50 uM after 24 hrs; assay type: functional; summary of the method: as §1
[24] = Antioxidant activity in Sprague-Dawley rat Cerebral cortex neuron assessed as total oxidative stress level by measuring H2O2 equivalents at 10 uM after 24 hrs (reference value: 2.3 +/- 0.3 umol/L); assay type: functional; summary of the method: as §1
[25] = Antioxidant activity in Sprague-Dawley rat Cerebral cortex neuron assessed as total antioxidant capacity by measuring trolox equivalents at 1 uM after 24 hrs; assay type: functional; summary of the method: as §1
[26] = Stability of compound in human plasma assessed as rate of compound hydrolysis by HPLC-UV assay; assay type: ADME, cell-free; summary of the method: as §4
[27] = Cytotoxicity against Sprague-Dawley rat Cerebral cortex neuron assessed as LDH activity at 0.1 uM incubated for 24 hrs by LDH assay (reference value: […]); assay type: tissue-based; summary of the method: as §3

Row | SMILES | Activity [1] [µmol/L] | TAC [2] [mmol/L] | Activity [3] [µmol/L] | Drug degradation [4] [h⁻¹] | Activity [5] [mU/ml] | Activity [6] [mU/ml] | half-life [8] [h] | Drug degradation [9] [h⁻¹] | half-life [10] [h] | TAC [11] [mmol/L] | half-life [12] [h] | Activity [13] [mU/ml] | Activity [14] [µmol/L] | viability at 24 h, 1 µM [15] [%] | half-life [16] [h] | half-life [17] [h] | half-life [18] [h] | viability at 24 h, 100 µM [19] [%] | half-life [20] [h] | viability at 24 h, 0.1 µM [21] [%] | also measured
1 | O=C(CCCCC1CCSS1)N1CCN(Cc2ccc(F)cc2)CC1 (centres undefined) | 0.5 | 10.9 | 0.5 | 0.009 | 0.34 | 0.34 | 4.21 | 0.019 | 32.3 | 12.6 | 88 | 0.34 | 0.5 | 97.5 | 75.1 | 107 | 81 | 96.7 | 37.2 | 99.3 | half-life [7]: 2.92 h; Activity [22]: 0.5 µmol/L; TAC [23]: 11.4 mmol/L; Activity [24]: 0.4 µmol/L; TAC [25]: 11.2 mmol/L; Drug degradation [26]: 0.165 h⁻¹; Activity [27]: 0.3 mU/ml
2 | O=C(CCCCC1CCSS1)N1CCN(Cc2ccccc2)CC1 (centres undefined) | 0.5 | 10.4 | 0.5 | 0.013 | 0.34 | 0.34 | 1.76 | 0.01 | 9.58 | 12.6 | 93 | 0.32 | 0.5 | 98.6 | 22.2 | 69 | 53.8 | 95.4 | 66.2 | 99.4 | t1/2 [7]: Unstable; Activity [22]: 0.5 µmol/L; TAC [23]: 14.8 mmol/L; Activity [24]: 0.4 µmol/L; TAC [25]: 11.1 mmol/L; Drug degradation [26]: 0.39 h⁻¹; Activity [27]: 0.3 mU/ml
